Measured values published in ChEMBL document CHEMBL1649503, “Alkoxyalkyl esters of 9-(s)-(3-hydroxy-2-phosphonomethoxypropyl) adenine are potent and selective inhibitors of hepatitis B virus (HBV) replication in vitro and in HBV transgenic mice in vivo” (Antimicrob Agents Chemother, 2009).

How the values were obtained:
[1] = Tmax in Swiss-Webster mouse spleen at 10 mg/kg, po after 24 hrs; assay type: ADME, organism-based; design: dose 10 mg/kg, route oral
In short: (§1)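 Female Swiss-Webster mice (about 25 g) got one 10 mg/kg dose of the 8-14C-labeled ester (50 mCi/mmol) in 0.7% saline, by oral gavage or intraperitoneal injection. Blood was taken at 1, 3, 6, 12 and 24 h. Liver, spleen, kidney, lung, heart and brain were excised, washed and weighed. Drug plus metabolites were measured by liquid scintillation as µM plasma equivalents or nmol/g tissue. Each time point is the mean of three replicates.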

[2] = tested on: Spleen; assay: Cmax in Swiss-Webster mouse spleen assessed per gram of tissue at 10 mg/kg, ip after 24 hrs; assay type: ADME, organism-based; design: dose 10 mg/kg, route intraperitoneal; settings: in vivo
In short: (§2)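 Female Swiss-Webster mice (about 25 g) each got a single 10 mg/kg dose of the 14C-labeled (8-14C) ester (50 mCi/mmol) in 0.7% saline, by oral gavage or ip injection. Blood was taken at 1, 3, 6, 12 and 24 h, and liver, spleen, kidney, lung, heart and brain were excised, washed and weighed. Radioactivity was measured by scintillation counting as µM plasma equivalents or nmol/g tissue, mean of three per time point.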

[3] = tested on: Mus musculus; assay: Toxicity in transgenic mouse at 10 mg/kg, po assessed as morbidity after 7 days; assay type: organism-based; design: dose 10 mg/kg, route oral; settings: in vivo, 168 h
[4] = Cytotoxicity against human HepG2(2.2.15) cells after 24 hrs by neutral red assay; assay type: cell-based
In short: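 2.2.15 cells, RPMI 1640 with 2% FBS, dosed daily for nine consecutive days. Viability was read by neutral red uptake, absorbance of internalized dye at 510, 24 h after the last treatment, three cultures per concentration.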

[5] = Cmax in Swiss-Webster mouse plasma assessed per gram of tissue at 10 mg/kg, ip after 24 hrs; assay type: ADME, organism-based; design: dose 10 mg/kg, route intraperitoneal; in short: as §2
[6] = tested on: Liver; assay: AUC in Swiss-Webster mouse liver assessed per gram of tissue at 10 mg/kg, ip after 24 hrs; assay type: ADME, organism-based; design: time < 24 hr, dose 10 mg/kg, route intraperitoneal; settings: in vivo; in short: as §2
[7] = Selectivity index, ratio of CC50 for human HepG2(2.2.15) cells to EC50 for HBV infected in human HepG2(2.2.15) cells
In short: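 Ratio from two 2.2.15 readouts after nine daily doses in RPMI/2% FBS. Extracellular HBV DNA was measured by quantitative blot hybridization and cytotoxicity by neutral red uptake (three cultures per concentration), both 24 h after the final dose.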

[8] = tested on: Liver; assay: AUC in Swiss-Webster mouse liver assessed per gram of tissue at 10 mg/kg, po after 24 hrs; assay type: ADME, organism-based; design: time < 24 hr, dose 10 mg/kg, route oral; settings: in vivo; in short: as §2
[9] = Tmax in Swiss-Webster mouse kidney at 10 mg/kg, ip after 24 hrs; assay type: ADME, organism-based; design: dose 10 mg/kg, route intraperitoneal; in short: as §2
[10] = tested on: Hepatitis B virus; assay: Antiviral activity against HBV infected in transgenic mouse assessed as decrease in liver viral DNA level at 4 mg/kg, po administered daily for 14 days measured post last dose; assay type: functional
In short: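 Homozygous male and female HBV transgenic mice (founder 1.3.32; 22.2 ± 2.8 g) received drug in distilled water by oral gavage, 0.1 ml/10 g, at 7 µmol/kg (4 mg/kg) daily for 14 days. About 0.1 g liver was lysed at necropsy, and DNA was extracted with phenol-chloroform. HBV DNA was measured by qPCR normalized to GAPDH, using duplicate CTs against a dilution standard curve, in relative units/µg cell DNA.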

[11] = tested on: Hepatitis B virus; assay: Antiviral activity against HBV harboring RNA polymerase N236T mutant gene infected in human HuH7 cells assessed as decrease in viral transient transfection […]; assay type: functional, organism-based; settings: Huh-7
In short: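 Lamivudine- and adefovir-resistant HBV mutants introduced into Huh7 cells by transient transfection. Compounds were tested in a 5-day assay.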

[12] = tested on: Mus musculus; assay: Toxicity in transgenic mouse at 30 to 100 mg/kg, po assessed as mortality after 7 days; assay type: organism-based; design: dose 30-100 mg/kg, route oral; settings: in vivo, 168 h
[13] = tested on: Heart; assay: Cmax in Swiss-Webster mouse heart assessed per gram of tissue at 10 mg/kg, ip after 24 hrs; assay type: ADME, organism-based; design: dose 10 mg/kg, route intraperitoneal; settings: in vivo; in short: as §2
[14] = tested on: Liver; assay: Cmax in Swiss-Webster mouse liver assessed per gram of tissue at 10 mg/kg, po after 24 hrs; assay type: ADME, organism-based; design: dose 10 mg/kg, route oral; settings: in vivo; in short: as §2
[15] = tested on: Lung; assay: AUC in Swiss-Webster mouse lung assessed per gram of tissue at 10 mg/kg, po after 24 hrs; assay type: ADME, organism-based; design: time < 24 hr, dose 10 mg/kg, route oral; settings: in vivo; in short: as §2
[16] = tested on: Heart; assay: Cmax in Swiss-Webster mouse heart assessed per gram of tissue at 10 mg/kg, po after 24 hrs; assay type: ADME, organism-based; design: dose 10 mg/kg, route oral; settings: in vivo; in short: as §2
[17] = Tmax in Swiss-Webster mouse heart at 10 mg/kg, ip after 24 hrs; assay type: ADME, organism-based; design: dose 10 mg/kg, route intraperitoneal; in short: as §2
[18] = Tmax in Swiss-Webster mouse plasma at 10 mg/kg, ip after 24 hrs; assay type: ADME, organism-based; design: dose 10 mg/kg, route intraperitoneal; in short: as §1
[19] = tested on: Mus musculus; assay: Toxicity in transgenic mouse at 10 mg/kg, po assessed as mortality after 7 days; assay type: organism-based; design: dose 10 mg/kg, route oral; settings: in vivo, 168 h
[20] = tested on: Brain; assay: AUC in Swiss-Webster mouse brain assessed per gram of tissue at 10 mg/kg, ip after 24 hrs; assay type: ADME, organism-based; design: time < 24 hr, dose 10 mg/kg, route intraperitoneal; settings: in vivo; in short: as §2
[21] = tested on: Hepatitis B virus; assay: Antiviral activity against HBV harboring RNA polymerase M204V mutant gene infected in human HuH7 cells assessed as decrease in viral transient transfection after 5 days; settings: Huh-7, 5 days
[22] = Tmax in Swiss-Webster mouse spleen at 10 mg/kg, ip after 24 hrs; assay type: ADME, organism-based; design: dose 10 mg/kg, route intraperitoneal; in short: as §1
[23] = tested on: HepG2; assay: Drug metabolism in human HepG2 cells assessed as unidentified metabolite uptake at 10 uM after 24 hrs; assay type: ADME, cell-based; settings: hepg2, 24 h
In short: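 Nearly confluent HepG2 flasks got 14C-labeled drug (final 10 µM, 50 mCi/mmol) for 24 h. Cells were washed with cold PBS, lysed in water by two freeze-thaw cycles and sonication, then extracted with cold TCA (8% final) and centrifuged at 4°C. Supernatant was counted and analyzed by SAX ion-exchange HPLC, with metabolites assigned by retention versus reference standards.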

[24] = tested on: Lung; assay: AUC in Swiss-Webster mouse lung assessed per gram of tissue at 10 mg/kg, ip after 24 hrs; assay type: ADME, organism-based; design: time < 24 hr, dose 10 mg/kg, route intraperitoneal; settings: in vivo; in short: as §2
[25] = tested on: Mus musculus; assay: Toxicity in transgenic mouse at 30 to 100 mg/kg, po assessed as morbidity after 7 days; assay type: organism-based; design: dose 30-100 mg/kg, route oral; settings: in vivo, 168 h
[26] = tested on: Liver; assay: Cmax in Swiss-Webster mouse liver assessed per gram of tissue at 10 mg/kg, ip after 24 hrs; assay type: ADME, organism-based; design: dose 10 mg/kg, route intraperitoneal; settings: in vivo; in short: as §2

SMILES: CCCCCCCCCCCCCCCCOCCCOP(=O)(O)CO[C@H](CO)Cn1cnc2c(N)ncnc21
- Tmax [1]: 3 h
- Cmax [2]: 1.58 nmol/g
- Activity [3]: Non-toxic
- CC50 at 24 h [4]: > 300 µM
- Cmax [5]: 2230 nM
- AUC [6]: 545.1 nmol·h/g
- Selectivity Index [7]: >483
- AUC [8]: 222.2 nmol·h/g
- Tmax [9]: 1 h
- ED50 ([10]; Hepatitis B virus, Liver, 336 h): 0.096 µmol/kg
- ED90 ([10]; dose 4 mg/kg): 2.97 µmol/kg
- EC50 [11]: > 100 µM
- EC90 [11]: > 100 µM
- Activity [12]: Toxic
- Cmax [13]: 0.57 nmol/g
- Cmax [14]: 21.1 nmol/g
- AUC [15]: 12.8 nmol·h/g
- Cmax [16]: 0.2 nmol/g
- Tmax [17]: 1 h
- Tmax [18]: 3 h
- Activity [19]: Non-toxic
- AUC [20]: 0.98 nmol·h/g
- EC50 [21]: 0.9 µM
- EC90 [21]: 3.2 µM
- Tmax [22]: 1 h
- Drug uptake [23]: 596 pmol
- AUC [24]: 21.5 nmol·h/g
- Activity [25]: Toxic
- Cmax [26]: 131.5 nmol/g
